In ChEMBL document CHEMBL3400020, “2'-Hydroxy flavanone derivatives as an inhibitors of pro-inflammatory mediators: Experimental and molecular docking studies” (Bioorg Med Chem Lett, 2015):
pIC50: −log10 of the molar value.

How the values were obtained:
[1] = tested on: J774.A1; assay: Inhibition of LPS-induced nitric oxide production in mouse J774A.1 cells pre-incubated for 1 hr followed by LPS stimulation for 24 hrs by Griess reagent based assay; assay type: functional, cell-based
How it was run: (§1)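 RAW 264.7 and J774A.1 cells handled in parallel. Viability was read at 50 µM alongside the LPS-stimulated NO (Griess) assay. Values are from three independent experiments, each run in triplicate.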

[2] = tested on: J774.A1; assay: Inhibition of TNFalpha production in mouse J774A.1 cells at 30 uM incubated for 6 hrs by sandwich immunoassay; assay type: functional; settings: J774.A1, 6 h
How it was run: (§2)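 In RAW 264.7 and J774A.1 macrophages, TNF-α and IL-1β were quantified. Single-point data are % inhibition at 30 µM; otherwise IC50 in µM. Values are from three separate experiments, each in triplicate.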

[3] = tested on: J774.A1; assay: Inhibition of IL-1beta production in mouse J774A.1 cells at 30 uM incubated for 12 hrs by sandwich immunoassay; assay type: functional; settings: J774.A1, 12 h; how it was run: as §2
[4] = tested on: RAW264.7; assay: Inhibition of TNFalpha production in mouse RAW264.7 cells at 30 uM incubated for 6 hrs by sandwich immunoassay; assay type: functional; settings: RAW264.7, 6 h; how it was run: as §2
[5] = Cytotoxicity against mouse J774A.1 cells assessed as cell viability at 50 uM after 24 hrs by MTT assay; assay type: cell-based, J774.A1; settings: read-out: Activity; how it was run: as §1
[6] = tested on: RAW264.7; assay: Inhibition of LPS-induced nitric oxide production in mouse RAW264.7 cells pre-incubated for 1 hr followed by LPS stimulation for 24 hrs by Griess reagent based assay; assay type: functional, cell-based; how it was run: as §1
[7] = tested on: RAW264.7; assay: Inhibition of IL-1beta production in mouse RAW264.7 cells at 30 uM incubated for 12 hrs by sandwich immunoassay; assay type: functional; settings: RAW264.7, 12 h; how it was run: as §2
[8] = Cytotoxicity against mouse RAW264.7 cells assessed as cell viability at 50 uM after 24 hrs by MTT assay; assay type: cell-based; settings: read-out: Activity; how it was run: as §1
[9] = tested on: J774.A1; assay: Inhibition of TNFalpha production in mouse J774A.1 cells incubated for 6 hrs by sandwich immunoassay; assay type: functional, cell-based; settings: J774.A1, 6 h; how it was run: as §2
[10] = tested on: Rattus norvegicus; assay: Antiinflammatory activity in Sprague-Dawley rat assessed as inhibition of LPS-induced TNFalpha production at 150 umol/kg, po pre-administered at interval of 12 hrs followed by LPS-stimulation 2 hrs after final dose and measured 2 hrs post LPS challenge by ELISA method; assay type: functional
[11] = tested on: Rattus norvegicus; assay: Antiinflammatory activity in Sprague-Dawley rat assessed as inhibition of carrageenan-induced paw edema at 150 umol/kg, po administered 1 hr before carrageenan injection and measured 3 hrs post carrageenan challenge
[12] = tested on: J774.A1; assay: Inhibition of IL-1beta production in mouse J774A.1 cells incubated for 12 hrs by sandwich immunoassay; assay type: functional, cell-based; settings: J774.A1, 12 h; how it was run: as §2
[13] = tested on: RAW264.7; assay: Inhibition of TNFalpha production in mouse RAW264.7 cells incubated for 6 hrs by sandwich immunoassay; assay type: functional, cell-based; settings: RAW264.7, 6 h; how it was run: as §2
[14] = tested on: RAW264.7; assay: Inhibition of IL-1beta production in mouse RAW264.7 cells incubated for 12 hrs by sandwich immunoassay; assay type: functional, cell-based; settings: RAW264.7, 12 h; how it was run: as §2
[15] = tested on: Rattus norvegicus; assay: Antiinflammatory activity in Sprague-Dawley rat assessed as inhibition of LPS-induced IL-1beta production at 150 umol/kg, po pre-administered at interval of 12 hrs followed by LPS-stimulation 6 hrs after final dose and measured 2 hrs post LPS challenge by ELISA method; assay type: functional
[16] = tested on: Rattus norvegicus; assay: Antiinflammatory activity in Sprague-Dawley rat assessed as inhibition of carrageenan-induced paw edema at 150 umol/kg, po administered 1 hr before carrageenan injection and measured 5 hrs post carrageenan challenge

SMILES | pIC50 [1] | pIC50 [6] | pIC50 [9] | pIC50 [12] | pIC50 [13] | pIC50 [14] | inhibition at 30 µM [2] [%] | inhibition at 30 µM [3] [%] | inhibition at 30 µM [4] [%] | viability at 24 h, 50 µM [5] [%] | inhibition at 30 µM [7] [%] | viability at 24 h, 50 µM [8] [%] | inhibition in vivo at 150 µmol/kg [10] [%] | inhibition in vivo at 150 µmol/kg [11] [%] | inhibition in vivo at 150 µmol/kg [15] [%] | inhibition in vivo at 150 µmol/kg [16] [%]
CC(C)COc1ccccc1C1CC(=O)c2ccccc2O1 (centres undefined) | 4.48 | 4.44 | – | – | – | – | 33.2 | 33.5 | 36.7 | 84.5 | 30.4 | 83.3 | – | – | – | –
CCCCCOc1ccccc1C1CC(=O)c2ccccc2O1 (centres undefined) | 4.41 | 4.41 | – | – | – | – | 39.3 | 40.1 | 39.2 | 92.1 | 41.3 | 90.3 | – | – | – | –
CC(C)CCOc1ccccc1C1CC(=O)c2ccccc2O1 (centres undefined) | 4.37 | 4.41 | – | – | – | – | 42.6 | 43.6 | 39.2 | 88.6 | 47.6 | 81.6 | – | – | – | –
CC(C)=CCOc1ccccc1C1CC(=O)c2ccccc2O1 (centres undefined) | 4.46 | 4.49 | – | – | – | – | 31.7 | 40.3 | 41.7 | 92.3 | 41.8 | 94.8 | – | – | – | –
C=CCOc1ccccc1C1CC(=O)c2ccccc2O1 (centres undefined) | 4.41 | 4.42 | – | – | – | – | 38.6 | 47 | 47.8 | 84 | 49.3 | 89.3 | – | – | – | –
O=C1CC(c2ccccc2OCc2ccccc2)Oc2ccccc21 (centres undefined) | 4.63 | 4.72 | 4.65 | 4.61 | 4.70 | 4.60 | 83.1 | 91.5 | 86.1 | 96.5 | 93.2 | 91.2 | 32.1 | 9.8 | 28.4 | 35.7
O=C1CC(c2ccccc2OCc2ccc(F)cc2)Oc2ccccc21 (centres undefined) | 4.59 | 4.55 | 4.74 | – | 4.75 | – | 94.1 | 42.1 | 92.7 | 91.1 | 45.2 | 95.2 | 55.4 | 18.2 | 43.6 | 50.5
COCOc1ccccc1C1CC(=O)c2ccccc2O1 (centres undefined) | 4.45 | 4.49 | – | – | – | – | 45.2 | 33.3 | 48.6 | 99.4 | 35.2 | 92.2 | – | – | – | –
C[C@@H]1C[C@H]2[C@@H]3CCC4=CC(=O)C=C[C@]4(C)[C@@]3(F)[C@@H](O)C[C@]2(C)[C@@]1(O)C(=O)CO [DEXAMETHASONE] | – | – | 6.40 | 4.66 | 7.40 | – | – | – | – | – | – | – | 73.4 | – | 62.5 | –
CC(C)Cc1ccc(C(C)C(=O)O)cc1 (centres undefined) [IBUPROFEN] | – | – | – | – | – | – | – | – | – | – | – | – | – | 30.5 | – | 41.4

Continued by rising pIC50 [1], values first:

pIC50 [1] | pIC50 [6] | pIC50 [9] | pIC50 [12] | pIC50 [13] | pIC50 [14] | SMILES | inhibition at 30 µM [2] [%] | inhibition at 30 µM [3] [%] | inhibition at 30 µM [4] [%] | viability at 24 h, 50 µM [5] [%] | inhibition at 30 µM [7] [%] | viability at 24 h, 50 µM [8] [%] | inhibition in vivo at 150 µmol/kg [10] [%] | inhibition in vivo at 150 µmol/kg [11] [%] | inhibition in vivo at 150 µmol/kg [15] [%] | inhibition in vivo at 150 µmol/kg [16] [%]
4.32 | 4.31 | – | – | – | – | CCCCOc1ccccc1C1CC(=O)c2ccccc2O1 (centres undefined) | 47.7 | 42.5 | 48.7 | 95.5 | 19.3 | 78.3 | – | – | – | –
4.35 | 4.34 | – | – | – | – | CCCOc1ccccc1C1CC(=O)c2ccccc2O1 (centres undefined) | 44.6 | 43.6 | 46 | 93.6 | 45.7 | 91.7 | – | – | – | –
4.35 | 4.33 | – | – | – | – | COc1ccccc1C1CC(=O)c2ccccc2O1 (centres undefined) | 34.5 | 38.3 | 37.3 | 89.3 | 37.3 | 84.3 | – | – | – | –
4.41 | 4.41 | – | – | – | – | CCOc1ccccc1C1CC(=O)c2ccccc2O1 (centres undefined) | 38.8 | 27.7 | 38.5 | 92.7 | 29.6 | 82.6 | – | – | – | –
4.54 | 4.57 | 4.63 | 4.64 | 4.63 | 4.60 | CC(C)c1ccc(COc2ccccc2C2CC(=O)c3ccccc3O2)cc1 (centres undefined) | 78.6 | 91.7 | 80.6 | 99.7 | 91.5 | 92.5 | 30.3 | 18 | 24.6 | 32.3
4.88 | 4.81 | 4.70 | 4.52 | 4.70 | 4.56 | O=C1CC(c2ccccc2OCc2cccc(F)c2)Oc2ccccc21 (centres undefined) | 96.2 | 92.7 | 91.6 | 92.7 | 93.3 | 90.3 | 49.6 | 5.2 | 39.2 | 39.5
